Calls of active or inactive are those of the source. The rule behind the calls is not given here.

What is called GI50 is the concentration at which growth is held to half of that of the control. As a reminder, the IC50 is the concentration that inhibits the measured activity by half. Higher therefore signals weaker potency in that assay.

The subject of assay [1] is MDA-MB-468. Put plainly: Antiproliferative activity against human MDA-MB-468 cell line. In kind it is functional. An outline of the steps: (§1)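 Cells kept in RPMI 1640 with 2 mM L-glutamine and 10% fetal calf serum, 37 °C, 5% CO₂, passaged twice weekly. 5 × 10³ cells/well allowed 24 h to adhere, then exposed 72 h to compound at final 0.1 nM–100 µM (n = 8). MTT read-out: MTT 400 µg/mL for 4 h at 37 °C, formazan dissolved in DMSO/glycine buffer pH 10.5, absorbance 550 nm; GI50 derived.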

In a further assay the test system is MCF7. Nature of the assay: Antiproliferative activity against human MCF7 cell line. In kind it is functional. An outline of the steps: as §1
The test system of the next assay is HT-29. Nature of the assay: Antiproliferative activity against human HT29 cell line. In kind it is functional. The procedure, abridged:
as §1

The next assay has as its system HCT-116. Nature of the assay: Antiproliferative activity against human HCT116 cell line. In kind it is functional. The procedure, abridged: as §1
For assay [2], the system named is Panel NCI-60 (60 carcinoma cell lines). Nature of the assay: Antiproliferative activity against human NCI60 cell line. In kind it is functional.
Assay [3] has as its system MDA-MB-468. Put plainly: Antiproliferative activity against human MDA-MB-468 cell line in presence of 10 nM TBDD. In kind it is functional. The procedure, abridged: (§2)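 MDA-MB-468 cells, 5 × 10³/well, allowed 24 h to adhere, then co-exposed 72 h to isoflavone (final 0.1 nM–100 µM, n = 8) plus TBDD at final 10 nM (n = 4). Viability measured by MTT (400 µg/mL, 4 h, 37 °C), formazan dissolved in DMSO/glycine pH 10.5, absorbance 550 nm.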

The subject of assay [4] is MDA-MB-468. Nature of the assay: Cytotoxicity against human MDA-MB-468 cell line at 3 uM in presence of TBDD. In kind it is functional, cell-based. The procedure, abridged: as §2
The test system of a further assay is MDA-MB-435. Nature of the assay: Antiproliferative activity against human MDA-MB-435 cell line expressing ARNT splice variant.
In another assay the target is T1, Cytochrome P450 1A1 (Homo sapiens, UniProt P04798).
T1 sequence (P04798 whole entry): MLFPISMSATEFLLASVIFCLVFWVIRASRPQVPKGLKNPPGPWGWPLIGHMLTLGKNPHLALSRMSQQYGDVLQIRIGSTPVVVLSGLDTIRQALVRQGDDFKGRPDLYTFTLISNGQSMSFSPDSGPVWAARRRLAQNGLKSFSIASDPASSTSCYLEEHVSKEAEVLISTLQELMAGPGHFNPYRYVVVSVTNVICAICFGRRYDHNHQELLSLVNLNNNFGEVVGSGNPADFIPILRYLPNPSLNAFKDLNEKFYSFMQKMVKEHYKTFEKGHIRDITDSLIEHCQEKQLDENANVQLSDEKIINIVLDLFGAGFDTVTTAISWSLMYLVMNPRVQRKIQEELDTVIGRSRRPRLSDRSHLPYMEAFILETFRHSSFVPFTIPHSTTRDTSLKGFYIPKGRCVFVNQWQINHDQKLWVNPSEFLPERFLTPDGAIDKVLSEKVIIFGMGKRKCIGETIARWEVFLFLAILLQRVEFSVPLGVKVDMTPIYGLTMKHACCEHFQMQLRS
Nature of the assay: Inhibition of CYP1A1 by EROD assay. In kind it is ADME. An outline of the steps: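 EROD fluorometric assay. Recombinant CYP1A1 microsomes (0.1 mg/mL) in 100 mM Tris-HCl pH 7.4 with 50 µM MgCl₂ and 100 µM 7-ethoxyresorufin, with compound at 1, 10 or 100 µM. Preincubated 5 min at 37 °C, started with 500 µM NADPH, run 15 min at 37 °C, stopped with ice-cold acetonitrile. Resorufin read at ex 530/em 585 nm against a standard curve; no-microsome and DMSO controls.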

Take `COc1cccc(-c2coc3ccccc3c2=O)c1`: the GI50 was 29 µM with MDA-MB-468 [1]; above 100 µM in the assay with MCF7; 88 µM in the assay with HT-29; above 100 µM in the assay with HCT-116; 50 µM in [2]; below 1 µM with MDA-MB-468 [3].

With `Cc1cc(-c2nc3cc(F)ccc3s2)ccc1N`, the GI50 in the assay on MDA-MB-468 [1] was below 0.0001 µM; in the assay with MCF7, below 0.0001 µM; with HT-29 it was 63 µM; in the assay on HCT-116, 16 µM.

In the case of `COc1ccc(-c2coc3c(F)cccc3c2=O)cc1OC`, the GI50 in the assay on MDA-MB-468 [1] is 41.9 µM; in the assay with MCF7 it was 75.5 µM; in the assay on HT-29, 88 µM; in the assay with HCT-116, 67.8 µM; in assay [2], 50 µM; in the assay with MDA-MB-468 [3], below 1 µM. Besides, in the assay with MDA-MB-468 [4], the outcome was Active.

For the compound `O=c1c(-c2cccc([N+](=O)[O-])c2)coc2ccccc12`, it took 50 µM to inhibit growth in assay [2] by half (GI50).

`COc1ccc(-c2coc3cc(F)c(F)cc3c2=O)cc1OC`: the GI50 is 17.2 µM in the assay with MDA-MB-468 [1]; 41.5 µM in the assay on MCF7; 22.6 µM with HT-29; 39.7 µM in the assay on HCT-116; 50 µM in assay [2]; above 30 µM with MDA-MB-435.

In assay [2], `O=c1c(-c2ccc(Cl)cc2)coc2ccccc12` had a GI50 of 50 µM.

Consider `COc1ccc(-c2coc3ccc(F)cc3c2=O)cc1`, for which, in [2], growth was halved (GI50) at 50 µM. The IC50 against Cytochrome P450 1A1 was below 100 µM.

For `O=c1c(-c2ccc(Br)cc2)coc2ccccc12`, halving of growth in [2] (GI50) required 50 µM.

For the compound `COc1ccc(-c2nc3cc(F)ccc3s2)cc1OC`, the GI50 is below 0.0001 µM in the assay on MDA-MB-468 [1], 0.008 µM with MCF7, 2.6 µM in the assay with HT-29 and 5.4 µM with HCT-116.

For the compound `Nc1ccc(-c2coc3cc(F)ccc3c2=O)cc1`, the GI50 with MDA-MB-468 [1] came out at 6.4 µM; in the assay with MCF7, 7.9 µM; in the assay on HT-29, 8.6 µM; in the assay on HCT-116, 7.2 µM; in assay [2], 50 µM.

With `COc1ccc(-c2coc3ccccc3c2=O)cc1OC`, the concentration for 50% growth inhibition (GI50) in the assay on MDA-MB-468 [1] is 66.5 µM; in the assay on MCF7 it was 88.1 µM; with HT-29, above 100 µM; with HCT-116 it was above 100 µM; in assay [2], 50 µM; in the assay with MDA-MB-468 [3], below 1 µM.

`COc1ccc(-c2coc3cc(F)ccc3c2=O)cc1OC`: the GI50 in the assay on MDA-MB-468 [1] was 58.9 µM; in the assay on MCF7, 90.6 µM; in the assay on HT-29, 87 µM; with HCT-116, 80.2 µM; in assay [2] it was 50 µM; in the assay on MDA-MB-468 [3], below 1 µM. The compound also registered an IC50 against Cytochrome P450 1A1 below 100 µM. Besides, the result with MDA-MB-468 [4] was Active.

Take `COc1ccc(-c2coc3c(F)c(F)ccc3c2=O)cc1OC`: the GI50 with MDA-MB-468 [1] is 21.6 µM; in the assay with MCF7, 47.2 µM; in the assay on HT-29 it was 31.7 µM; in the assay with HCT-116, 26 µM; in assay [2] it was 50 µM; in the assay on MDA-MB-468 [3], below 1 µM.

On to `O=c1c(-c2ccc3c(c2)OCO3)coc2ccc(F)cc12`, for which the GI50 with MDA-MB-468 [1] was 1.5 µM; with MCF7, 60 µM; in assay [2], 50 µM; with MDA-MB-468 [3] it was 2 µM.

For `Nc1ccc(-c2coc3ccccc3c2=O)cc1`, the GI50 is 6 µM in the assay on MDA-MB-468 [1]; 64.9 µM with MCF7; 8.1 µM in the assay on HT-29; 17.3 µM with HCT-116; 50 µM in assay [2].

In the case of `COc1ccc(-c2coc3c(F)cc(F)cc3c2=O)cc1OC`, the GI50 is 6.3 µM in the assay with MDA-MB-468 [1]; 46.7 µM with MCF7; 7.2 µM in the assay with HT-29; 8.1 µM in the assay on HCT-116; 50 µM in assay [2]; above 30 µM in the assay on MDA-MB-435.

Regarding `COc1ccc(-c2coc3cc(F)ccc3c2=O)cc1`, the GI50 in the assay with MDA-MB-468 [1] is 9.9 µM; with MCF7, 43.8 µM; with HT-29, 17.6 µM; in the assay on HCT-116, 8.5 µM; in assay [2] it was 50 µM; in the assay with MDA-MB-435 it was above 30 µM.

`Nc1ccc(-c2coc3ccc(F)cc3c2=O)cc1`: the GI50 came out at 4.8 µM in the assay on MDA-MB-468 [1]; 8.8 µM in the assay on MCF7; 6.1 µM in the assay on HT-29; 8.5 µM in the assay on HCT-116; 50 µM in assay [2].

As to `COc1ccc(-c2coc3ccc(F)cc3c2=O)cc1OC`, the GI50 with MDA-MB-468 [1] was 0.9 µM; with MCF7, 93.1 µM; in the assay with HT-29, 88.2 µM; with HCT-116, 65.3 µM; in assay [2], 50 µM; in the assay with MDA-MB-468 [3], below 1 µM. In the assay with MDA-MB-435, this compound returned a GI50 above 30 µM. This compound came in with an IC50 against Cytochrome P450 1A1 below 100 µM.

For the origin of these results see ChEMBL document CHEMBL1138034, “Structural studies on bioactive compounds. 40.(1) Synthesis and biological properties of fluoro-, methoxyl-, and amino-substituted 3-phenyl-4H-1-benzopyran-4-ones and a comparison of their antitumor activities with the activities of related 2-phenylbenzothiazoles” (J Med Chem, 2006).
